# Results: ChEMBL document CHEMBL4699485, “Discovery and Development of SPR519 as a Potent, Selective, and Orally Bioavailable Inhibitor of PI3Kα and mTOR Kinases for the Treatment of Solid Tumors” (J Med Chem, 2020)
# Tests used:
# [1] = test system: PC-3; assay: Antiproliferative activity against human PC-3 cells after 48 hrs by MTT assay; assay type: functional, cell-based; conditions: PC-3, 48 h
# Outline: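 PC3 cells grown in RPMI 1640 with 10% FBS and 1% penicillin/streptomycin at 37 °C, 5% CO2, seeded at 10000 cells/well. Treated 48 h across 20 µM–0.001 µM. MTT (5 mg/mL in PBS) added for 4 h, then DMSO solubilization and absorbance at 550 nm. Four-parameter nonlinear fit of % inhibition.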
# [2] = Metabolic stability in mouse liver microsomes assessed as parent compound remaining at 10 uM remaining after 120 mins in presence of NADPH by HPLC analysis; assay type: ADME, Microsome; conditions: read-out: Stabilty
# Outline: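 Compound at 10 µM was incubated with 0.5 mg/mL liver microsomes and 1 mM NADPH (final). Samples were taken at 0, 15, 30, 60 and 120 min and stopped with acetonitrile, then centrifuged and the supernatant analysed by HPLC. Percent parent remaining was set relative to the 0 min peak area (100%).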
# [3] = molecular target: Cytochrome P450 3A4 (Homo sapiens, UniProt P08684); assay: Inhibition of CYP3A4 in human liver microsomes using isoform-specific probe substrates preincubated for 5 mins followed by NADPH addition by LC-MS/MS analysis; assay type: ADME
# Outline: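 Human liver microsomes premixed with buffer and a CYP-specific FDA-recommended probe substrate, then spiked with inhibitor, in duplicate. After 5 min preincubation at 37 °C, reaction started with NADPH and run at 37 °C for a set time, then quenched. Metabolite formation quantified by HPLC/LC-MS/MS to derive the concentration giving 50% inhibition.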
# [4] = molecular target: Glycogen synthase kinase-3 beta (Homo sapiens) (UniProt P49841); assay: Inhibition of human GSK3B at 1 uM using fluorescently labeled peptide substrate measured after 3 hrs by microfluidic mobility shift assay relative to control
# Outline: (§1)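 Single-concentration screen at 1 µM in duplicate, 1% final DMSO. Kinase (typically 1 nM), fluorescently labeled peptide substrate (typically 1 µM), ATP at Km and Mg²⁺ incubated about 3 h at 25 °C, then EDTA-quenched. Substrate and phosphorylated product separated by microfluidic electrophoresis and quantified by fluorescence.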
# [5] = molecular target: Ribosomal protein S6 kinase beta-2 (Homo sapiens) (UniProt Q9UBS0); assay: Inhibition of human RPS6KB2 at 1 uM using fluorescently labeled peptide substrate measured after 3 hrs by microfluidic mobility shift assay relative to control; outline: as §1
# [6] = molecular target: Phosphatidylinositol 4,5-bisphosphate 3-kinase catalytic subunit alpha isoform (Homo sapiens) (UniProt P42336); assay: Inhibition of human PI3kalpha at 1 uM using fluorescently labeled peptide substrate measured after 3 hrs by microfluidic mobility shift assay relative to control; outline: as §1
# [7] = Cmax in Swiss mouse at 1 mg/kg, po via gavage by LC-MS/MS analysis; assay type: ADME, organism-based; design: route oral, dose 1 mg/kg; conditions: in vivo
# Outline: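 Female Swiss mice (n=3/group), fasted overnight, given single oral gavage dose in 0.5% CMC/0.5% Tween 80 (10 mL/kg) at 1, 3 or 10 mg/kg. Serial blood sampling at 0.16–8 h into heparinized tubes. Plasma extracted with acetonitrile containing verapamil internal standard and quantified by LC-MS/MS. Cmax, Tmax, AUC and t1/2 derived from the concentration–time profile.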
# [8] = Toxicity in Swiss mouse assessed as body weight loss at 10 mg/kg, po administered twice daily via gavage for 5 days and measuring daily during compound dosing; assay type: organism-based; conditions: in vivo, 120 h, time 5 day
# Outline: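 Female Swiss mice (3 treated, 2 vehicle controls) received oral gavage twice daily for 5 days, with compound formulated in 0.5% CMC and Tween 80. Body weight, body temperature, body coat, feed intake, eyes, feces and general activity were observed daily.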
# [9] = Toxicity in Swiss mouse assessed as discoloration of lung at 30 mg/kg, po administered twice daily via gavage for 5 days and measured post last dose; assay type: organism-based; conditions: in vivo, 120 h, time 5 day
# Outline: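 Female Swiss mice (3 treated, 2 controls) were gavaged twice daily for 5 days, with compound in 0.5% CMC and Tween 80. After the last dosing the animals were sacrificed. Liver, kidney, lung, uterus and brain were excised and inspected visually for morphology and color change.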
# [10] = Drug level in Swiss mouse brain at 30 mg/kg, po administered twice daily via gavage for 5 days and measured post last dose by LC-MS/MS analysis; assay type: ADME, organism-based; conditions: in vivo, 120 h, time 5 day
# Outline: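 Female Swiss mice (n=3) given 30 mg/kg in 0.5% CMC/Tween 80 by oral gavage twice daily for 5 days, with two vehicle controls. After sacrifice, liver, kidney, lung, uterus and brain were collected, homogenized in water and solvent-extracted. Drug concentration (ng/g) measured by LC-MS/MS.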
# [11] = test system: HCT-116; assay: Antitumor activity against human HCT-116 cells xenografted in po dosed CD1 nude mouse assessed as reduction in tumor volume administered once daily for 21 days and measured at 3 days interval during compound dosing; assay type: functional, organism-based; conditions: dose mg/kg 2.5-20, time 21.0 day
# Outline: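 Female CD1 nude mice bearing subcutaneous HCT116 xenografts, randomized at average tumor size 120–130 mm³, five per group. Dosed orally once daily at 2.5, 5, 10 or 20 mg/kg for 21 days alongside a vehicle control. Caliper measurement of tumor volume as (width² × length)/2, monitored every third day.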
# Glycogen synthase kinase-3 beta (Homo sapiens), sequence (P49841 whole entry, looked up): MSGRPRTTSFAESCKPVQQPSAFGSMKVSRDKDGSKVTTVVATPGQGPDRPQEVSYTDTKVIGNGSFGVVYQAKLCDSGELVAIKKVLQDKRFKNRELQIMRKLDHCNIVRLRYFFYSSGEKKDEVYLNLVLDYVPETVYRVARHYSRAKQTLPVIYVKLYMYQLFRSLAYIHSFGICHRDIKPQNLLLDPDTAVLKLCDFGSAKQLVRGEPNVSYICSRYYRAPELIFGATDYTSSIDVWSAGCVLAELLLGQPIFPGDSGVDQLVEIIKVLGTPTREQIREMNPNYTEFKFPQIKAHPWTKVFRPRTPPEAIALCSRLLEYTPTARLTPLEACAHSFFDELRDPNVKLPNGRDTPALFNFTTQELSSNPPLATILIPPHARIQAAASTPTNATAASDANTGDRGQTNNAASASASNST
# Phosphatidylinositol 4,5-bisphosphate 3-kinase catalytic subunit alpha isoform (Homo sapiens), sequence (P42336 whole entry, canonical isoform): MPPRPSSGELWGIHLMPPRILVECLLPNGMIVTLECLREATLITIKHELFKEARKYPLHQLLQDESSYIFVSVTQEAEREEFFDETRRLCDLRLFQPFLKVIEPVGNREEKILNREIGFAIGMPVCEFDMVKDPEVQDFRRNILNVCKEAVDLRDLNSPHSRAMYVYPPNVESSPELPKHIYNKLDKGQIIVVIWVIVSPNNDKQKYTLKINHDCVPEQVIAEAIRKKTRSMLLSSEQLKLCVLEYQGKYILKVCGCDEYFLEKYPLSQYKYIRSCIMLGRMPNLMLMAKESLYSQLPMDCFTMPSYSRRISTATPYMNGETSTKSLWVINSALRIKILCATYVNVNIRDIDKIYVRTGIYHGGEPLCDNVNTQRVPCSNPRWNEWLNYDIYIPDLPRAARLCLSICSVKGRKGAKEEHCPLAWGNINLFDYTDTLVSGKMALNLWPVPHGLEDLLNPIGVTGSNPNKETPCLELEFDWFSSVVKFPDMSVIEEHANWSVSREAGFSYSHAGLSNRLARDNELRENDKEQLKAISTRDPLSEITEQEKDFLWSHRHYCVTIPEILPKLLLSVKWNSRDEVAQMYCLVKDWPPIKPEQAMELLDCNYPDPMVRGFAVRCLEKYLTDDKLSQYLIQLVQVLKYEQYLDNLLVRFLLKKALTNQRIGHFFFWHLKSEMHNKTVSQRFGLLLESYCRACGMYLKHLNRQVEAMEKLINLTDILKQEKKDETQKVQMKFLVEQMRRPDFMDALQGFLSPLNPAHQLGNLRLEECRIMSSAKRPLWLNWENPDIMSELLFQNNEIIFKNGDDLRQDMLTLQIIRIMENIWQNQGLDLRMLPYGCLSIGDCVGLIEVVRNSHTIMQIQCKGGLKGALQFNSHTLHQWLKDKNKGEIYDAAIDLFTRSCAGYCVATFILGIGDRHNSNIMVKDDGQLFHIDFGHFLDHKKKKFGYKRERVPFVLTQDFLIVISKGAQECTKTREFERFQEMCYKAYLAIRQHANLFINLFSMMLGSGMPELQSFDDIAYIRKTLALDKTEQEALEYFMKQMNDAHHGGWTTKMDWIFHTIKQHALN
# Ribosomal protein S6 kinase beta-2 (Homo sapiens), sequence (Q9UBS0 whole entry, canonical isoform): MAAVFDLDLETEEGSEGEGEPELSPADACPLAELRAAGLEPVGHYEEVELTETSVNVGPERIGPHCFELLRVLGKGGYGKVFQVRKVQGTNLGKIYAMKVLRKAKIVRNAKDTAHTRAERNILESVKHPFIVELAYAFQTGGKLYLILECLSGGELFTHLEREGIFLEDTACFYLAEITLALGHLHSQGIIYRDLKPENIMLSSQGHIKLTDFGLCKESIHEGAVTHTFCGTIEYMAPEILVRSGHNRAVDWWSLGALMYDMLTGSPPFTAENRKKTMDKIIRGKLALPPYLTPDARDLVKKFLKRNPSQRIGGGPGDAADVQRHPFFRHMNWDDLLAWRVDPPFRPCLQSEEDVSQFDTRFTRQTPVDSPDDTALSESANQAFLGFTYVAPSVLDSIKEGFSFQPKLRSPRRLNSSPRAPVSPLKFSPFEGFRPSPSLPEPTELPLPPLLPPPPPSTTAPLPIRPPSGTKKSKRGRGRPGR
# Cytochrome P450 3A4, sequence (P08684 whole entry, canonical isoform): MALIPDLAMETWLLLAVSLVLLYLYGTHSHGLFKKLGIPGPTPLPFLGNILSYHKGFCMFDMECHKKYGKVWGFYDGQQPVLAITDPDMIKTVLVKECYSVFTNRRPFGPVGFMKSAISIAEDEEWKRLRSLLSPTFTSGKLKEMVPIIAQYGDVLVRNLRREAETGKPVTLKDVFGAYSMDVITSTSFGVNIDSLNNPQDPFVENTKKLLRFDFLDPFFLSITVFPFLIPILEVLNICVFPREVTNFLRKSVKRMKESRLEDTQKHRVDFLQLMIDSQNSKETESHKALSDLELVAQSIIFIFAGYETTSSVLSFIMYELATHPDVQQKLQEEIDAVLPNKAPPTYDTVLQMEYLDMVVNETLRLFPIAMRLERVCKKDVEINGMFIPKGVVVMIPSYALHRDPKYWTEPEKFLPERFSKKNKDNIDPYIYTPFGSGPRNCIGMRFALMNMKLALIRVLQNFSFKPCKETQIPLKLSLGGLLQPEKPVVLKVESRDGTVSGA
compound,measurement,setting,value
CN(C)C(=O)c1ccc(Oc2nc(-c3cnc(N)s3)nc(N3CCOCC3)n2)cc1,EC50,[1],480 nM
same,"remaining at 2 h, 10 µM",[2],103%
same,IC50,[3],> 10000 nM
same,inhibition,[4],-1%
same,inhibition,[5],-3%
same,inhibition,[6],86%
same,Cmax,[7],5.01 µM
same,Activity,[8],Non-Toxic
same,Activity,[9],Non-Toxic
same,Drug uptake,[10],Not Active
same,Activity,[11],Dose-dependent effect
